pIC50: −log10 of the molar value. Counter-ions that a name gives are not always drawn.
What was measured:
Coxsackievirus B3 [1] = test: Antiviral activity against pleconaril-resistant Coxsackievirus B3 97927 11207K/I1092 mutant infected in human HeLa cell line assessed as inhibition of virus-induced cytopathic effect measured after 48 hrs by crystal violet uptake assay; assay type: functional, organism-based; details: for pIC50: read-out: IC50
Summary of the method: (§1)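 HeLa Ohio monolayers, 2 days old and confluent, in MEM with 2% FCS. Serial half-log compound dilutions from 100 μM were added just before CVB3 infection. Activity was calculated per Pauwels against six cell and six virus controls; mean IC50 from ≥3 experiments.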

rhinovirus B14 = test: Antiviral activity against Rhinovirus B14 infected in human HeLa cell line assessed as inhibition of virus-induced cytopathic effect measured after 72 hrs by crystal violet uptake assay; assay type: functional, organism-based; details: for pIC50: Rhinovirus B, HeLa, 72 h, read-out: IC50
Summary of the method: (§2)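 HeLa Ohio monolayers, 1 day old, in 2% FCS medium. Compound added as serial half-log dilutions from 100 μM immediately before rhinovirus infection. Activity calculated per Pauwels; IC50 is the mean of at least 3 experiments.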

rhinovirus B5 = test: Antiviral activity against Rhinovirus B5 infected in human HeLa cell line assessed as inhibition of virus-induced cytopathic effect measured after 72 hrs by crystal violet uptake assay; assay type: functional, organism-based; details: for pIC50: Rhinovirus B, HeLa, 72 h, read-out: IC50
Summary of the method: as §2, with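 “infection. CPE read at 72 h by crystal violet staining, elution and OD 550/630 nm, with six cell and six virus controls per plate.” for “infection.”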

rhinovirus A2 = test: Antiviral activity against Rhinovirus A2 infected in human HeLa cell line assessed as inhibition of virus-induced cytopathic effect measured after 72 hrs by crystal violet uptake assay; assay type: functional, organism-based; details: for pIC50: Rhinovirus A, HeLa, 72 h, read-out: IC50; summary of the method: as §2
Coxsackievirus B3 [2] = test: Antiviral activity against Coxsackievirus B3 Nancy infected in human HeLa cell line assessed as inhibition of virus-induced cytopathic effect measured after 48 hrs by crystal violet uptake assay; assay type: functional, organism-based; details: for pIC50: Enterovirus B, Nancy, HeLa, 48 h, read-out: IC50; summary of the method: as §1
HeLa = test: Cytotoxicity against human HeLa cells assessed as reduction in cell viability incubated for 72 hrs measured by crystal violet based micro plate reader method; details: hela, 72 h
Summary of the method: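 Two-day-old confluent HeLa Ohio monolayers exposed to half-log dilutions (100 μM downward) in 2% FCS medium for 72 h at 37 °C, 5% CO2. Cells fixed and stained with crystal violet/formalin, dye eluted with acidified citrate-ethanol, OD read at 550/630 nm. Viability expressed relative to six mock-treated controls; CC50 is the mean of at least 3 tests.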

Coxsackievirus B3 [3] = test: Antiviral activity against pleconaril-resistant Coxsackievirus B3 97927 11207T/I1092 mutant infected in human HeLa cell line assessed as inhibition of virus-induced cytopathic effect measured after 48 hrs by crystal violet uptake assay; assay type: functional, organism-based; details: for pIC50: read-out: IC50; summary of the method: as §1
Coxsackievirus B3 [4] = test: Antiviral activity against wild type Coxsackievirus B3 97927 infected in human HeLa cell line assessed as inhibition of virus-induced cytopathic effect measured after 48 hrs by crystal violet uptake assay; assay type: functional, organism-based; details: for pIC50: Enterovirus B, 97927, HeLa, 48 h, read-out: IC50
Summary of the method: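 Coxsackievirus B3 infection of 2-day-old HeLa Ohio monolayers in 2% FCS medium. Half-log dilutions from 100 μM added just before infection; guanidine hydrochloride served as positive control. Antiviral activity calculated per Pauwels; IC50 is the mean of at least 3 separate tests.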

Coxsackievirus B3 [5] = test: Antiviral activity against pleconaril-resistant Coxsackievirus B3 97927 11207M/I1092 mutant infected in human HeLa cell line assessed as inhibition of virus-induced cytopathic effect measured after 48 hrs by crystal violet uptake assay; assay type: functional, organism-based; summary of the method: as §1

SMILES	IC50 (Coxsackievirus B3 [1])	pIC50 (rhinovirus B14)	pIC50 (rhinovirus B5)	pIC50 (rhinovirus A2)	pIC50 (Coxsackievirus B3 [2])	CC50 (HeLa) [µM]	pIC50 (Coxsackievirus B3 [3])	pIC50 (Coxsackievirus B3 [4])	pIC50 (Coxsackievirus B3 [5])	IC50 (rhinovirus B5)	IC50 (rhinovirus A2)	IC50 (Coxsackievirus B3 [2])	IC50 (rhinovirus B14)	pIC50 (Coxsackievirus B3 [1])	IC50 (Coxsackievirus B3 [4])	IC50 (Coxsackievirus B3 [3])
CN(C)C(=O)c1cc(CCCOc2ccc(-c3noc(C(F)(F)F)n3)cc2F)on1	Not Active	7.30	5.39	5.42	4.73	20.2	5.84	7.60	7.22							
CC(=O)Nc1cc(-c2noc(C(F)(F)F)n2)ccc1OCCCc1cc(C(=O)N(C)C)no1		4.74				> 100	4.14	4.52	4.79	Not Active	Not Active	Not Active				
CCOC(=O)c1cc(CCCOc2ccc(-c3noc(C(F)(F)F)n3)cc2-n2cccc2)on1						57.3	4.84	4.99		Not Active	Not Active	Not Active	Not Active			
Cc1cc(-c2noc(C(F)(F)F)n2)cc(C)c1OCCCc1cc(-c2ccccc2)no1	Not Active	6.28		6.12		> 100	5.77	6.85	6.55	Not Active						
CCOC(=O)c1cc(CCCOc2c(C)cc(-c3noc(C(F)(F)F)n3)cc2C)on1						17.2	4.69	7.15	6.03			Not Active		4.95		
Cc1cc(-c2noc(C(F)(F)F)n2)cc(C)c1OCCCc1cc(-c2ccc(OC(F)(F)F)cc2)no1						> 100					Not Active				Not Active	
CN(C)C(=O)c1cc(CCCOc2ccc(-c3noc(C(F)(F)F)n3)cc2N)on1		6.48		4.74	4.56	90.8	4.84	5.35	5.68	Not Active				4.29		
CCNC(=O)c1cc(CCCOc2c(C)cc(-c3noc(C(F)(F)F)n3)cc2C)on1	Not Active	6.74		6.22		> 100		7.30	6.32							Not Active
COc1cc(-c2noc(C(F)(F)F)n2)ccc1OCCCc1cc(C(=O)N(C)C)no1		7.40	5.48	5.71	4.42	68	5.78	7.52	6.22					4.29		
COc1ccc(-c2cc(CCCOc3c(C)cc(-c4noc(C(F)(F)F)n4)cc3C)on2)cc1OC		5.56		5.68		41.9									Not Active	
CCOC(=O)c1cc(CCCOc2ccc(-c3noc(C(F)(F)F)n3)cc2)on1		6.47				> 100	4.37	6.13	5.18	Not Active	Not Active	Not Active				
CCOC(=O)c1cc(CCCOc2ccc(-c3noc(C(F)(F)F)n3)cc2/N=C/N(C)C)on1		4.53				> 100		4.70		Not Active	Not Active	Not Active				
Cc1cc(-c2noc(C(F)(F)F)n2)cc(C)c1OCCCc1cc(C(=O)NCc2ccccc2)no1	Not Active	6.60		6.64		> 100		5.86	4.84							Not Active
COc1cc(-c2noc(C(F)(F)F)n2)cc([N+](=O)[O-])c1OCCCc1cc(C(=O)N(C)C)no1	Not Active	6.70		6.49	4.84	25.6	6.08	6.44	6.06	Not Active						
COC(=O)c1cc(CCCOc2c(C)cc(-c3noc(C(F)(F)F)n3)cc2C)on1		6.43		6.44	4.75	35.4	4.89	7.22	5.82	Not Active				4.69		
CCOC(=O)c1cc(CCCOc2ccc(-c3noc(C(F)(F)F)n3)cc2F)on1		6.30				60.2	4.60	6.66	5.87	Not Active	Not Active	Not Active				
CCOC(=O)c1cc(CCCOc2ccc(-c3noc(C(F)(F)F)n3)cc2C(F)(F)F)on1				5.31		28.4	5.98	7.52	8.00	Not Active		Not Active	Not Active			
CN(C)C(=O)c1cc(CCCOc2ccc(-c3noc(C(F)(F)F)n3)cn2)on1		6.92	5.37		4.65	48.8	4.76	5.23								
CCOC(=O)c1cc(CCCOc2ccc(-c3noc(C(F)(F)F)n3)cc2N)on1		4.85				> 100		4.70		Not Active	Not Active	Not Active				
Cc1cc(-c2noc(C(F)(F)F)n2)cc(C)c1OCCCc1cc(C(=O)OC(C)C)no1	Not Active	6.37		5.61		17.9		6.72	5.39							Not Active
CN(C)C(=O)c1cc(CCCOc2ccc(-c3noc(C(F)(F)F)n3)cc2)on1		7.40	5.76	5.34	4.97	28	5.09	6.34	7.70					4.56		
CCOC(=O)c1cc(CCCOc2c(OC)cc(-c3noc(C(F)(F)F)n3)cc2[N+](=O)[O-])on1		5.57		5.25		> 100	4.36	5.92	5.00	Not Active		Not Active				
CCOC(=O)c1cc(CCCOc2ccc(-c3noc(C(F)(F)F)n3)cc2[N+](=O)[O-])on1		5.53		4.32		> 100	5.40	6.83	6.74	Not Active		Not Active				
Cc1cc(CCCOc2c(C)cc(-c3noc(C(F)(F)F)n3)cc2C)on1 [PLECONARIL]	Not Active					26.2	5.40		5.69	Not Active		Not Active				
N=C(N)N [GUANIDINE HYDROCHLORIDE]					3.37		3.14	3.23	3.17					3.18		
CN(C)C(=O)c1cc(CCCOc2ccc(-c3noc(C(F)(F)F)n3)cc2-n2cccc2)on1		5.13		5.49		21.2	5.45	6.09	5.97	Not Active		Not Active				
CCOC(=O)c1cc(CCCOc2ccc(-c3noc(C(F)(F)F)n3)cc2NC(C)=O)on1						> 100				Not Active	Not Active	Not Active	Not Active		Not Active	
CCOC(=O)c1cc(CCCOc2ccc(-c3noc(C(F)(F)F)n3)cc2OC)on1		6.18	4.71	4.22		> 100	4.43	6.31	5.47			Not Active				
Cc1cc(-c2noc(C(F)(F)F)n2)cc(C)c1OCCCc1cc(C(N)=O)no1	Not Active	6.66		6.30		> 100		7.15	5.77							Not Active
